Bioassay records (PubChem BioAssay)
Most compounds without a hit are left out; they make up all but 4.8% or so of the library.
SKKanGAS inh: S. pyogenes SKKanGAS growth inhibitors in kanamycin, primary screen, streptokinase expression inhibitor project, SKKanGAS strain, BacTiter-Glo luminescence; 6 h; inhibition, % at 7.5 µM; actives 1.3% (n = 300,000); AID 1662, 2009;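 active = mean replicate score, as percent of positive control median, at least 50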;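 note: strain carries kanamycin resistance gene driven by streptokinase promoter and grows in 40 µg/ml kanamycin; loss of luminescence reflects streptokinase promoter inhibition or plain growth inhibition; 0% = median of DMSO wells and 100% = positive control at its reference dose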
Mdm2 MdmX PPI: inhibitors of human Mdm2-MdmX association, primary screen, cell-based, luminescence, split luciferase, SaOS-2, uHTS; Protein Mdm4 (Homo sapiens) + E3 ubiquitin-protein ligase Mdm2 (Homo sapiens), …; SaOS-2 split-luciferase Mdm2/MdmX complementation; inhibition, % at 8 µM; actives 3% (n = 330,000);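 active = inhibition of at least 50% at 8 µM in the primary screen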
Target sequence (O15151 whole entry, looked up): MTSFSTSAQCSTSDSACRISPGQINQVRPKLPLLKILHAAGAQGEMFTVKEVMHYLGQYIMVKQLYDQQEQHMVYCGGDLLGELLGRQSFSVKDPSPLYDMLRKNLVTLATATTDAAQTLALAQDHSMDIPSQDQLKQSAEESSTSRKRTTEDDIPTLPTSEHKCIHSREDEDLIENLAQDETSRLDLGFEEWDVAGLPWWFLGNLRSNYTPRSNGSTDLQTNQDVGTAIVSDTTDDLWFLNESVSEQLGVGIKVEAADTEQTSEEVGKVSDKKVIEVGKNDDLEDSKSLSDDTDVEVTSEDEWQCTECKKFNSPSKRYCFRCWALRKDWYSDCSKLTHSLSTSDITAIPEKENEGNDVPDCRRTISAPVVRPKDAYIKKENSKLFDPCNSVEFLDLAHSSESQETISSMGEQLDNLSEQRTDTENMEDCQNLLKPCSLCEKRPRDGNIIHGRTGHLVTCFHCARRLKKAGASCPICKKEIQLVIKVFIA
Target sequence (Q00987 whole entry, looked up): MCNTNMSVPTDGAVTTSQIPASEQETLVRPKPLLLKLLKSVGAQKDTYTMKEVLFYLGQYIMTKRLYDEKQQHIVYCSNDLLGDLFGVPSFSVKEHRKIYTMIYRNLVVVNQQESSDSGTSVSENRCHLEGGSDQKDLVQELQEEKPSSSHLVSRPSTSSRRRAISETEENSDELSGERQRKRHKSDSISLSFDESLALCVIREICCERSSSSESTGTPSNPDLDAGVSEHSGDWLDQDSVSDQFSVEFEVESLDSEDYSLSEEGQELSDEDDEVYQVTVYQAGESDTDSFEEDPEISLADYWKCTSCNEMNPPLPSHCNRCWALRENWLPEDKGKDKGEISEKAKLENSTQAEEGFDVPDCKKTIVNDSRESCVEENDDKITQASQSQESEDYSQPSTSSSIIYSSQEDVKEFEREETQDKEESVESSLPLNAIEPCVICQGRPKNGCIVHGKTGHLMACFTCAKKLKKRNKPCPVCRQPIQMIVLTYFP
UPR XBP1 act: activators of adaptive XBP1 UPR arm, primary screen, cell-based, CHO-XBP1 luciferase reporter, luminescence, uHTS | IRE1-XBP1 UPR activation; percent of tunicamycin response, DMSO as zero | actives 0.33% (n = 330,000) | AID 463104, 2010 | activation, % at 20 µM;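 active = versus positive control, 20 µM dose yields 30% or more activation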;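 note: 100% = tunicamycin at 10 µg/mL and 0% = DMSO only wells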
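Material: CHO-XBP1 cells stably carrying IRE1-XBP1-driven luciferase reporter / Amount: 1000 cells per well / Compound: 20 µM, 1% DMSO / Times: 6 h treatment, 37 °C / Detection: luciferase luminescence / Measure: % activation of reporter signal versus tunicamycin and DMSO controls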
CSC inhib: cancer stem cell viability inhibitors, primary screen, luminescence; cancer stem cell-like cells viability; inhibition, % at 7.5 µM; actives 1.1% (n = 300,000); in the data active = inhibition above about 75%; tested in HMLE shEcad cells
Beta cell apopt: inhibitors of cytokine-induced beta cell apoptosis, primary screen, luminescence | INS-1E cytokine-induced death, ATP luminescence, 48 h; percent of positive-control rescue, neutral wells zero | protection from apoptosis, % (concentration not given with the values) | actives 0.8% (n = 300,000) | AID 435005, 2010;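 active = Every replicate reaches about 75%, or at least half do and their mean reaches it too, limit read from the data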;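 note: 0% = cytokine-treated negative control wells and 100% = positive control rescue; higher means more ATP so stronger rescue from cytokine killing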
UPR CHOP act: activators of apoptotic CHOP UPR arm, primary screen, cell-based, CHO-CHOP luciferase reporter, luminescence, uHTS | UPR activation; percent of tunicamycin response over DMSO baseline | activation, % at 10 µM | actives 0.34% (n = 330,000) | AID 449763, 2010;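 active = at 10 µM dose, activation of 40% or more, normalized to positive control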;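 note: 100% = tunicamycin at 10 µg/mL and 0% = DMSO alone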
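Test system: CHO CHOP reporter cells. Input: 500 CHO-CHOP cells per well. Medium: F12 with 10% FBS. Technique: luciferase luminescence. Measure: percent activation relative to tunicamycin control. Dosing: 10 µM compound, 0.5% DMSO. Timing: 16-18 h cell attachment, then 6 h compound exposure, 37 °C.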
Mdm2-MdmX conf: Mdm2-MdmX complex disruptors, retested hits, confirmation, luminescence, single concentration | shares compounds with Mdm2 MdmX PPI | Mdm2-MdmX binding, luminescent assay | inhibition, % at 8 µM | actives 55% (n = 10,000); in the data active = inhibition above about 40%
Full FLuc ctr: full-length luciferase signal inhibition, confirmation, counter-screen for Mdm2/MdmX interaction inhibitor project, cell-based, single concentration, SaOS-2; shares compounds with Mdm2 MdmX PPI; SaOS-2 full-length luciferase counterscreen, luminescence; inhibition, % at 8 µM; actives 77% (n = 6,200);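 active = mean inhibition at 8 µM reaching about 37%, which flags the compound as non-specific, limit read from the data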;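 note: p53-null SaOS-2 cells with luciferase driven by a doxycycline-inducible promoter; compound on cells about two nights before reading with doxycycline added after day one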
Starred values were filed as active, the others as inactive; x = not tested or not shown.

SMILES	SKKanGAS inh	Mdm2 MdmX PPI	UPR XBP1 act	CSC inhib	Beta cell apopt	UPR CHOP act	Mdm2-MdmX conf	Full FLuc ctr
CCOc1ncccc1C(=O)Nc1ccc(C(=O)Nc2ccc(OC)cc2)cc1	x	71.9*	16.0	x	4.0	6.0	22.4	x
CCS(=O)(=O)c1ncc(Cl)c(C(=O)Nc2ccc(S(=O)(=O)N3CCCC(C)C3)cc2)n1 (stereo unspecified)	37.3	99.3*	-10.5	118.1*	105.5*	-11.2	99.2*	51.2*
Cc1cc(C(C)(C)C)cc(C)c1C[n+]1ccc2ccccc2c1	4.4	50.6*	-1.3	10.4	111.2*	-2.2	19.1	x
CC1CC(C)CN(S(=O)(=O)c2ccc(F)c(C(=O)Nc3ccc(Cl)cc3F)c2)C1 (stereo unspecified)	-5.3	52.4*	2.5	x	x	-1.5	11.8	x
CCOC(=O)c1sc2nc(N3CCOCC3)c3c(c2c1N)CC(C)(C)N(C)C3	-0.9	-12.2	-0.4	-11.3	-8.4	-1.9	x	x
CCN1C(=O)c2cccc3c(S(=O)(=O)N4CCC(C)CC4)ccc1c23	x	82.8*	-1.0	-11.9	-9.3	1.0	42.5*	82.7*
COc1ccc(-c2nc(-c3ccc4c(c3)OCO4)[nH]c2-c2ccc(OC)cc2)cc1	55.5*	67.4*	-0.8	x	33.5	5.1	24.6	x
CC(Sc1nnc(-c2ccccc2F)n1C)C(=O)NC1CCCCC1 (stereo unspecified)	x	-10.6	-2.6	14.3	-1.3	-1.5	x	x
CC(C)(C)c1ccc(C(=O)O/N=C(\N)c2ccccc2)cc1	-5.7	96.8*	-5.6	0.5	0.7	-2.9	87.6*	23.3
COc1cccc(OC)c1C(=O)NCCc1ccccc1	2.3	1.9	3.1	-18.9	0.1	0.5	x	x
COc1ccc([C@H]2CC(=O)C=C(c3ccc(Oc4ccccc4)cc3)C2)cc1OC	x	25.9	-3.0	3.8	11.3	-2.1	x	x
CCCc1sc(N/N=C/c2ccccn2)nc1-c1ccc(F)cc1	95.9*	69.3*	6.8	93.4*	90.9*	19.5	35.5	45.1*
Cc1cccn2c(=O)c(C=NCCO)c(NCc3ccco3)nc12	-0.3	-16.7	4.6	-8.3	-3.8	0.1	x	x
Cc1cccc(C)c1NC(=O)NC1(C(=O)NCC2CCCO2)CCCCC1 (stereo unspecified)	0.8	4.8	-3.9	-4.4	-4.0	2.3	x	x
O=C(N/N=C/c1cccnc1)c1cccc(Br)c1	-3.1	18.7	-2.3	-8.1	-4.8	0.4	x	x
O=C(CNC(=O)C(c1ccccc1)c1ccccc1)N/N=C/c1ccc(O)cc1O	22.4	69.6*	-2.0	132.5*	43.8	-1.3	77.4*	37.9*
COc1cc(C(=O)Nc2nc(-c3cc(C)ccc3C)c(C)s2)ccc1OCC(=O)Nc1ccc(F)cc1	29.9	16.8	1.1	3.7	x	-0.4	x	x
CCCC12C(=O)C(C)(C(c3ccccc3)=C1c1ccccc1)C1C(=O)N(c3ccc(C)cc3)C(=O)C12 (stereo unspecified)	-9.8	79.9*	-4.4	-1.9	105.0*	10.3	80.3*	69.2*
O=C(c1ccc(C#CC2(O)CCCCC2)cc1)N1CCN(C(c2ccccc2)c2ccccc2)CC1	33.7	56.6*	-4.6	77.1*	12.0	0.1	32.9	x
Cc1cc(C)c2nc(Cl)c(CN(Cc3ccco3)C(=O)Nc3ccccc3C)cc2c1	11.2	63.1*	9.5	52.7	11.2	-1.4	53.0*	98.3*
COCCN(CC1CCCN(C2Cc3ccccc3C2)C1)C(=O)CCC(N)=O (stereo unspecified)	-3.0	-2.0	-4.7	3.8	-5.3	-1.0	x	x
CC(C)c1nnc(NC(=O)CCC(=O)NCc2ccccc2Cl)s1	1.7	15.6	-1.0	-0.6	0.9	-0.1	x	x
CCN(CC)c1ccc(/C=N/NC(=O)c2ccc3nc[nH]c3c2)c(O)c1	5.8	73.3*	0.6	106.5*	115.8*	-3.1	83.2*	53.2*
CN(C)/N=C/C=C1\CCC/C(=C\c2ccc(F)c(F)c2)C1=O	-12.3	77.1*	12.2	84.9*	18.8	12.5	27.9	44.4*
Cc1noc(-c2ccc(Cl)cc2)c1C(=O)O/N=C(\N)c1ccc(C(C)(C)C)cc1	7.6	100.3*	-3.1	171.0*	39.4	2.9	97.5*	59.7*
SMILES	SKKanGAS inh	Mdm2 MdmX PPI	UPR XBP1 act	CSC inhib	Beta cell apopt	UPR CHOP act	Mdm2-MdmX conf	Full FLuc ctr
O=C(COC(=O)c1ccc(F)cc1F)Nc1cc(S(=O)(=O)N2CCOCC2)ccc1Cl	x	12.9	-0.2	x	x	4.9	x	x
C/C(=N\NC(=O)c1nnn(-c2nonc2N)c1CN1CCCCC1)c1ccccc1O	11.5	51.3*	-2.2	81.4*	28.5	-0.9	47.0*	43.7*
CCOc1ccc2oc(C(=O)N(C)CC(=O)Nc3ccc(OCC)c(OCC)c3)c(C)c2c1	28.2	14.7	1.9	-5.3	0.6	-1.1	x	x
C=CC[C@H](CC(=O)N(CCO)Cc1ccccc1)C(=O)N[C@@H](C)COC(=O)[C@@H](CC=C)Cc1ccc(F)cc1	x	-7.3	-3.7	0.2	-15.2	1.5	x	x
CSc1ccccc1NC(=O)CN(C)C(=O)c1ccc(-n2cccn2)cc1	x	-19.2	1.2	0.4	1.6	1.4	x	x
COc1ccccc1N1CCN(CCC(=O)Nc2ccc(F)cc2)CC1	0.3	13.6	-2.6	-1.8	-2.7	3.3	x	x
COCCCNC(=O)C[C@H]1C[C@H](C(=O)N2CCCCC2)[C@@]2(CCc3ccccc3)c3[nH]c4ccc(Cl)cc4c3CCN2C1=O	x	31.7	11.9	x	x	6.7	x	x
Cc1ccc(Nc2nnc(SCC(=O)c3ccc(O)cc3O)s2)cc1	28.4	14.2	3.0	63.0	1.1	1.8	x	x
Cc1nn(Cc2c(Cl)cccc2Cl)c(C)c1NC(=O)Cn1nc([N+](=O)[O-])c(Cl)c1C	0.0	70.0*	0.9	-12.5	-3.1	1.2	3.9	x
CC1CCCN(c2ncnc3c2cnn3-c2ccccc2)C1 (stereo unspecified)	-6.6	52.4*	-7.8	42.8	6.2	-6.6	52.5*	192.0*
COc1cccc(-n2nnnc2SCC(=O)Nc2ccc3c(c2)OCCO3)c1	4.1	79.2*	-1.5	7.4	-2.5	0.9	27.6	x
Cc1oc(-c2ccccc2F)nc1CS(=O)CC(=O)NC1CCCCC1 (stereo unspecified)	-2.2	20.3	0.1	10.7	-3.8	0.5	x	x
COc1cc(OC)c2c(-c3cccc(-c4ccc(NC(C)=O)cc4)c3)cc(=O)oc2c1	x	60.2*	29.9	x	x	1.3	63.2*	79.4*
